Data from ChEMBL document CHEMBL3259761, “Myrotheciumones: bicyclic cytotoxic lactones isolated from an endophytic fungus of Ajuga decumbens” (Bioorg Med Chem Lett, 2014).
Activity calls are given as the source filed them. The calls are words filed in the database; no cut-off is given here.

Experiments:
[1] = tested on: HepG2; test: Cytotoxicity against human HepG2 cells at 100 uM after 48 hrs by MTT assay; assay type: functional, cell-based
[2] = tested on: SMMC-7721; test: Cytotoxicity against human SMMC7721 cells at 100 uM after 48 hrs by MTT assay; assay type: functional, cell-based
[3] = tested on: A549; test: Cytotoxicity against human A549 cells at 100 uM after 48 hrs by MTT assay; assay type: functional, cell-based
[4] = tested on: MCF7; test: Cytotoxicity against human MCF7 cells at 100 uM after 48 hrs by MTT assay; assay type: functional, cell-based
[5] = tested on: HepG2; test: Cytotoxicity against human HepG2 cells after 48 hrs by MTT assay; assay type: functional, cell-based; settings: HepG2, 48 h
Method in brief: (§1)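 Cell lines: HepG2, A549 and MCF-7 from ATCC; SMMC-7721 hepatocellular carcinoma and QSG-7701 and HL-7702 normal human hepatocyte lines from the Type Culture Collection of the Chinese Academy of Sciences, Shanghai. Each line was exposed to compound and growth inhibition was scored; IC50 values reported as mean ± deviation.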

[6] = tested on: SMMC-7721; test: Cytotoxicity against human SMMC7721 cells after 48 hrs by MTT assay; assay type: functional, cell-based; settings: SMMC-7721, 48 h; method in brief: as §1
[7] = tested on: A549; test: Cytotoxicity against human A549 cells after 48 hrs by MTT assay; assay type: functional, cell-based; settings: A549, 48 h; method in brief: as §1
[8] = tested on: MCF7; test: Cytotoxicity against human MCF7 cells after 48 hrs by MTT assay; assay type: functional, cell-based; settings: MCF7, 48 h; method in brief: as §1
[9] = Cytotoxicity against human QSG7701 cells after 48 hrs by MTT assay; assay type: cell-based; settings: QSG7701, 48 h; method in brief: as §1
[10] = Cytotoxicity against human HL7702 cells after 48 hrs by MTT assay; assay type: cell-based; settings: L02, 48 h; method in brief: as §1
[11] = tested on: HepG2; test: Induction of apoptosis in human HepG2 cells assessed as PARP cleavage after 8 hrs by Western blotting; assay type: functional, cell-based
Method in brief: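 HepG2 cells were treated either at 5, 10 and 20 µM for 8 h, or at 4 µM for 0, 3, 6 or 12 h. PARP cleavage was then assessed.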

[12] = tested on: HepG2; test: Induction of apoptosis in human HepG2 cells assessed as caspase 3 activity at 4 uM at 12 hrs by Ac-DEVD-pNA-based colorimetric assay relative to control; assay type: functional
Method in brief: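 HepG2 cells were treated at 4 µM for 0, 3, 6 and 12 h. Caspase-3 activity was measured colorimetrically as conversion of Ac-DEVD-pNA to p-nitroaniline, using a Biovision kit per the manufacturer's protocol. Activity was expressed as fold over control.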

[13] = tested on: HepG2; test: Induction of apoptosis in human HepG2 cells assessed as cytochrome c release from mitochondria at 4 uM after 12 hrs by immunofluorescence analysis relative to control; assay type: functional, cell-based
Method in brief: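 HepG2 cells were treated at 4 µM for 12 h, then assessed for cytochrome c release from mitochondria.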

SMILES	Activity [1]	Activity [2]	Activity [3]	Activity [4]	IC50 [5] [µM]	IC50 [6] [µM]	IC50 [7] [µM]	IC50 [8] [µM]	IC50 [9] [µM]	IC50 [10] [µM]	Activity [11]	fold change (FC) [12]	Activity [13]
C[C@@H]1[C@@H]2C(=O)O[C@@H]2C[C@]1(C)O	inactive	inactive	inactive	inactive									
C[C@@H]1[C@@H]2CC(=O)O[C@@H]2C[C@]1(C)O					5.36	6.56	5.88	7.56	16.3	20.7	Dose-dependent effect	6	Active
